From ChEMBL document CHEMBL2157952, “Chemotherapy of leishmaniasis. Part IX: synthesis and bioevaluation of aryl substituted ketene dithioacetals as antileishmanial agents” (Bioorg Med Chem Lett, 2012)
Activity calls are given as the source filed them. The rule behind the calls is not given here.

Columns and labels:
Leishmania donovani [1] = assay: Antileishmanial activity against Leishmania donovani amastigotes infected in mouse J774A.1 cells after 72 hrs by luciferase reporter gene based luminometric analysis; assay type: functional, organism-based; conditions: J774.A1, 72 h
How it was run: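 J-774A.1 macrophages seeded at 4 × 10⁴/well in RPMI-1640 + 10% FCS, 37 °C, CO₂. After 24 h, infected with stationary-phase luciferase-expressing promastigotes (4 × 10⁵/well). Medium replaced with compound, seven-point twofold dilutions from 40 µM, for 72 h. Steady Glo added, luminescence read as RLU. IC50 by nonlinear regression with four-parameter Hill fit.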

Leishmania donovani [2] = assay: Antileishmanial activity against Leishmania donovani MHOM/IN/80/Dd8 amastigotes infected in golden hamster assessed as inhibition of parasite multiplication at 50 mg/kg, ip for 5 days measured on day 7 by Giemsa staining; assay type: functional; conditions: for inhibition in vivo at 50 mg/kg: MHOM/IN/80/Dd8, ip, route intraperitoneal
How it was run: (§1)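 Golden hamsters (inbred, either sex, 40–45 g) infected intracardially with 1 × 10⁷ amastigotes each; infection establishes in 15–20 days. Animals randomized by biopsy parasite burden, 5–6 per sample. Dosing began 2 days after biopsy, five consecutive days. Post-treatment biopsy on day 7 after last dose, amastigotes counted by Giemsa staining. PI = 100 − [ANAT × 100/(INAT × TIUC)] versus untreated controls.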

[3] = Selectivity index, ratio of CC50 for human KB cells to IC50 for Leishmania donovani amastigotes infected in mouse J774A.1 cells; assay type: functional
How it was run: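 SI = CC50 (KB cells, MTT, 72 h) divided by IC50 against intracellular amastigotes in J-774A.1 macrophages (luciferase read-out, 72 h).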

[4] = Cytotoxicity against human KB cells assessed as cell viability after 72 hrs by MTT assay; assay type: cell-based
How it was run: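 Exponentially growing KB cells at 1 × 10⁵/well exposed 72 h at 37 °C in humidified CO₂/air to seven-point threefold dilutions from 400 µM; DMSO vehicle wells as control. MTT (5 mg/ml) added 2 h at 37 °C, supernatant removed, DMSO added, absorbance at 544 nm. CC50 is the concentration giving 50% viability reduction versus medium-only cells.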

Leishmania donovani [5] = assay: Antileishmanial activity against Leishmania donovani MHOM/IN/80/Dd8 amastigotes infected in golden hamster assessed as inhibition of parasite multiplication at 30 mg/kg, po for 5 days measured on day 7 by Giemsa staining; assay type: functional; how it was run: as §1

Row | Structure (SMILES) | IC50 (Leishmania donovani [1]) [µM] | inhibition (Leishmania donovani [2]) | Ratio CC50/IC50 [3] | inhibition in vivo at 50 mg/kg (Leishmania donovani [2]) [%] | CC50 at 72 h [4] [µM] | inhibition in vivo at 30 mg/kg (Leishmania donovani [5]) [%]
1 | CSC(=CC(=O)/C=C/c1ccc(-n2ccnc2)cc1)SC | > 40 | inactive | – | – | – | –
2 | CSC(=CC(=O)/C=C/c1ccccc1Cl)SC | > 40 | inactive | – | – | – | –
3 | CSC(=CC(=O)/C=C/c1ccc(-n2cnnc2)cc1)SC | > 20 | inactive | – | – | – | –
4 | CSC(=CC(=O)/C=C/c1cccc([N+](=O)[O-])c1)SC | 5.12 | – | 1.92 | 82.8 | 9.83 | –
5 | CCCCCCCCCCCCCCCCOP(=O)([O-])OCC[N+](C)(C)C [MILTEFOSINE] | 12.5 | – | 0.26 | – | 3.23 | 95.3
6 | COc1cc(/C=C/C(=O)C=C(SC)SC)ccc1OCc1ccccc1 | 3.56 | – | 57.26 | 78 | 204 | –
7 | CSC(=CC(=O)/C=C/c1ccc([N+](=O)[O-])cc1)SC | > 40 | inactive | – | – | – | –
8 | CSC(=CC(=O)/C=C/c1ccc(Cl)cc1)SC | > 20 | inactive | – | – | – | –
9 | CSC(=CC(=O)/C=C/c1ccc(F)cc1)SC | > 40 | inactive | – | – | – | –
